ChEMBL document CHEMBL1144112, “New bromopyrrole alkaloids from the Indopacific sponge Agelas nakamurai” (1999)

Columns and labels:
Assay type in all cases: functional
[1] = system: Bacillus subtilis; assay: Antibacterial activity against Bacillus subtilis subsp. subtilis str. 168 at 0.2 umol/disk after 24 hrs by agar plate diffusion assay
Outline: (§1)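 Paper disks 5 mm across loaded with 0.2 µmol of each isolated compound, placed on agar plates seeded with the test bacterium (B. subtilis 168, S. aureus ATCC 25923, E. coli ATCC 25922 or E. coli HB 101). Read-out is the diameter of the inhibition zone in mm.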

[2] = system: Staphylococcus aureus; assay: Antibacterial activity against Staphylococcus aureus ATCC 25923 at 0.2 umol/disk after 24 hrs by agar plate diffusion assay; outline: as §1
[3] = system: Escherichia coli; assay: Antibacterial activity against Escherichia coli ATCC 25922 at 0.2 umol/disk after 24 hrs by agar plate diffusion assay; outline: as §1
[4] = system: Escherichia coli; assay: Antibacterial activity against Escherichia coli HB101 at 0.2 umol/disk after 24 hrs by agar plate diffusion assay; outline: as §1

| SMILES | inhibition zone (IZ) [1] [mm] | inhibition zone (IZ) [2] [mm] | inhibition zone (IZ) [3] [mm] | inhibition zone (IZ) [4] [mm] |
| --- | --- | --- | --- | --- |
| Cl.Cl.Nc1ncc([C@H]2[C@H](CNC(=O)c3ccc[nH]3)[C@@H](CNC(=O)c3ccc[nH]3)[C@@H]2c2cnc(N)[nH]2)[nH]1 [DEBROMOSCEPTRIN] | 10 |  |  |  |
| COC(=O)[C@H]1[C@H](CNC(=O)c2cc(Br)c[nH]2)[C@@H](CNC(=O)c2cc(Br)c[nH]2)[C@@H]1c1c[nH]c(N)n1.O=C(O)C(F)(F)F [NAKAMURIC ACID METHYL ESTER] | 9 |  |  |  |
| Nc1nc([C@@H]2c3[nH]c(N)nc3C[C@H](CNC(=O)c3cc(Br)c[nH]3)[C@H]2CNC(=O)c2cc(Br)c[nH]2)c[nH]1.O=C(O)C(F)(F)F.O=C(O)C(F)(F)F [AGELIFERIN] | 14 | 11 | 8 | 11 |
| Nc1nc([C@H]2[C@H](CNC(=O)c3cc(Br)c[nH]3)[C@@H](CNC(=O)c3cc(Br)c[nH]3)[C@@H]2C(=O)O)c[nH]1.O=C(O)C(F)(F)F [NAKAMURIC ACID] | 9 |  |  |  |
| Nc1nc([C@H]2[C@H](CNC(=O)c3cc(Br)c[nH]3)[C@@H](CNC(=O)c3cc(Br)c[nH]3)[C@@H]2c2c[nH]c(N)n2)c[nH]1.O=C(O)C(F)(F)F.O=C(O)C(F)(F)F [SCEPTRIN (TFA SALT)] | 16 | 16 | 9 | 13 |
